Laboratory results from ChEMBL document CHEMBL5385868, “Bifunctional carbazole derivatives for simultaneous therapy and fluorescence imaging in prion disease murine cell models” (Eur J Med Chem, 2023).
pEC50: −log10 of the molar value. Active and inactive are the calls of the source. The calls are words filed in the database; no cut-off is given here.

Columns and labels:
[1] = Anti-prion activity against RML infected mouse ScGT1 cell lysate assessed as PrPSc residual level at 10 uM measured after 5 days by Western blot analysis relative to control; format: functional; settings: time 5 day
Summary of the method: (§1)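 RML-infected ScGT1 cells, confluent, split 1:10 and seeded in triplicate; compound (DMSO stock diluted in water) added to medium two days after seeding at 0.1, 1 or 10 µM, vehicle control; 5 days treatment. Lysates (1 mg/mL) digested with 20 µg/mL PK, 1 h, 37 °C, stopped with PMSF, ultracentrifuged; pellets blotted with anti-PrP Fab D18. PrPSc remaining expressed relative to untreated lysates.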

[2] = Cytotoxicity against RML infected mouse ScGT1 cells assessed as reduction in cell viability at 0.1 uM measured after 5 days by MTT assay relative to control; format: toxicity, cell-based; settings: scgt1, 120 h, time 5 day
Summary of the method: (§2)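 MTT viability in RML-infected ScGT1 cells after 5 days exposure to 0.1, 1 or 10 µM compound, vehicle control. MTT 5 mg/mL in PBS for 3 h at 37 °C, 5% CO2; dissolved in DMSO/2-propanol (1:1), 30 min at room temperature, then plate read; triplicate.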

[3] = Cytotoxicity against RML infected mouse ScGT1 cells assessed as reduction in cell viability at 10 uM measured after 5 days by MTT assay relative to control; format: toxicity, cell-based; settings: scgt1, 120 h, time 5 day; summary of the method: as §2
[4] = Anti-prion activity against RML infected mouse ScGT1 cell lysate assessed as PrPSc residual level at 0.1 uM measured after 5 days by Western blot analysis relative to control; format: functional; settings: time 5 day; summary of the method: as §1
[5] = Anti-prion activity against RML infected mouse ScGT1 cell lysate assessed as PrPSc residual level at 1 uM measured after 5 days by Western blot analysis relative to control; format: functional; settings: time 5 day; summary of the method: as §1
[6] = Cytotoxicity against RML infected mouse ScGT1 cells assessed as reduction in cell viability at 1 uM measured after 5 days by MTT assay relative to control; format: toxicity, cell-based; settings: scgt1, 120 h, time 5 day; summary of the method: as §2
[7] = molecular target: Major prion protein (Mus musculus) (UniProt P04925); assay: Inhibition of full length recombinant mouse PrP (89 to 231 residues) expressed in Escherichia coli BL21 (DE3) cells to PrPSc conversion assessed as vCJD prion amplification at 10 uM in presence of PMCA
Summary of the method: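 vCJD prions serially diluted 10^-5 to 10^-8 into 10% brain homogenate from Tg(MHu2M) mice expressing chimeric human-murine PrP, in conversion buffer with 0.05% digitonin. Substrate supplemented with PBS or 10 µM compound. PMCA: incubation at 37/40 °C with 40 s sonication pulses at 270–280 W.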

[8] = tested on: ScN2a; assay: Anti-prion activity against 22L prion infected mouse ScN2a cells assessed as reduction in PrPSc level measured after 5 days by Western blot analysis; format: functional, cell-based; settings: 120 h
Summary of the method: (§3)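 22L-infected ScGT1 or ScN2a cells given compound in medium (vehicle ≤0.001% DMSO), triplicate. Lysates digested with 20 µg/mL PK for 1 h at 37 °C, stopped with PMSF, ultracentrifuged; PK-resistant PrP detected by Western blot with anti-PrP Fab D18 and HRP-conjugated secondary, ECL read-out.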

[9] = Anti-prion activity against 22L prion infected mouse ScGT1 cells assessed as reduction in PrPSc level measured after 5 days by Western blot analysis; format: functional, cell-based; settings: ScGT1, 120 h; summary of the method: as §3
[10] = molecular target: Major prion protein (Mus musculus) (UniProt P04925); assay: Inhibition of full length recombinant mouse PrP (89 to 231 residues) expressed in Escherichia coli BL21 (DE3) cells to PrPSc conversion assessed as lag time for protein aggregation at 20 uM measured after 72 hrs by spectramax fluorescence microplate reader analysis
[11] = molecular target: Major prion protein (Mus musculus) (UniProt P04925); assay: Inhibition of full length recombinant mouse PrP (89 to 231 residues) expressed in Escherichia coli BL21 (DE3) cells to PrPSc conversion assessed as RML amplification at 10 uM
[12] = molecular target: Major prion protein (Mus musculus) (UniProt P04925); assay: Inhibition of full length recombinant mouse PrP (89 to 231 residues) expressed in Escherichia coli BL21 (DE3) cells to PrPSc conversion assessed as lag time for protein aggregation at 40 uM measured after 72 hrs by spectramax fluorescence microplate reader analysis
[13] = Anti-prion activity against RML infected mouse ScGT1 cells assessed as reduction in PrPSc level measured after 5 days by Western blot analysis; format: functional, cell-based; settings: ScGT1, 120 h; summary of the method: as §1
[14] = tested on: N2a; assay: Effect on N2a mouse cells assessed appearance of protein aggregates measured after 60 mins by fluorescence based confocal microscopy based analysis; format: functional, cell-based
Summary of the method: (§4)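 N2a cells on coverslips at semi-confluence for 24 h, fixed in 4% paraformaldehyde, permeabilised with 0.2% Triton X-100, denatured with 6 M GdnHCl for 10 min, blocked with 1% BSA, then stained with 0.025% compound for 60 min. Anti-PrP mAb W226 as counterstain, DAPI for nuclei; confocal imaging with FITC/TRITC filters.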

[15] = molecular target: Major prion protein (Mus musculus) (UniProt P04925); assay: Inhibition of full length recombinant mouse PrP (89 to 231 residues) expressed in Escherichia coli BL21 (DE3) cells to PrPSc conversion assessed as RML amplification at 10 uM in presence of PMCA
[16] = tested on: N2a; assay: Effect on N2a mouse cells assessed appearance of protein clusters measured after 60 mins by fluorescence based confocal microscopy based analysis; format: functional, cell-based; summary of the method: as §4
[17] = Anti-prion activity against RML infected mouse ScGT1 cell assessed as PrPSc clearance level measured after 5 days by Western blot analysis; format: functional, cell-based; settings: ScGT1, 120 h; summary of the method: as §1
[18] = molecular target: Major prion protein (Mus musculus) (UniProt P04925); assay: Inhibition of full length recombinant mouse PrP (89 to 231 residues) expressed in Escherichia coli BL21 (DE3) cells to PrPSc conversion assessed as lag time for protein aggregation at 4 uM measured after 72 hrs by spectramax fluorescence microplate reader analysis
[19] = molecular target: Major prion protein (Mus musculus) (UniProt P04925); assay: Inhibition of full length recombinant mouse PrP (89 to 231 residues) expressed in Escherichia coli BL21 (DE3) cells to PrPSc conversion assessed as vCJD prion amplification at 10 uM
[20] = tested on: GT1; assay: Anti-prion activity against mouse GT1 cells assessed as reduction in PrPSc level at 0.1 to 10 uM measured after 5 days by Western blot analysis; format: functional, cell-based; settings: dose 0.1-10 µM, time 5.0 day
[21] = tested on: ScGT1; assay: (§5) Anti-prion activity against RML infected mouse ScGT1 cells assessed as inhibition of PrPSc formation measured after 5 days by Western blot analysis; format: functional; settings: dose 0.1-10 µM, time 5.0 day; summary of the method: as §1
[22] = as §5; format: functional; settings: dose 0.1-10 µM; time 5 day; summary of the method: as §1

Major prion protein (Mus musculus), sequence (P04925 whole entry, the tested form may be a part): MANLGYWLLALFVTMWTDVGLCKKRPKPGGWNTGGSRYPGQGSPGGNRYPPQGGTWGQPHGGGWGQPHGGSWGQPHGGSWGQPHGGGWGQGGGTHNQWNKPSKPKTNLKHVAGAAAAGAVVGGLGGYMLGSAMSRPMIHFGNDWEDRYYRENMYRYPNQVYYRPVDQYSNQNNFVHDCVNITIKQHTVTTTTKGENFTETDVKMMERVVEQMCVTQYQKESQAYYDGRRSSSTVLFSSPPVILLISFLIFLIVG

For `O=C(CN1CCN(c2ccccc2)CC1)Nc1ccc2[nH]c3ccc(NC(=O)CN4CCN(c5ccccc5)CC4)cc3c2c1`, the Activity [1] was 134%, the “Cell viability relative to control” value [2] was 71% and the Activity [3] was 63%. For the same molecule, the Activity [4] was 124%, the Activity [5] was 136% and the “Cell viability (% of control)” value [6] was 73%.
In the case of `O=C(CN1CCOCC1)Nc1ccc2[nH]c3ccc(NC(=O)CN4CCOCC4)cc3c2c1`, the Activity [1] was 59%, the “Cell viability relative to control” value [2] was 101% and the Activity [3] was 84%. The Activity [4] was 96%, the Activity [5] was 102% and the “Cell viability (% of control)” value [6] was 86%.
In the case of `CN1CCN(CC(=O)Nc2ccc3[nH]c4ccc(NC(=O)CN5CCN(C)CC5)cc4c3c2)CC1`, the Activity [1] was 28%, the “Cell viability relative to control” value [2] was 99% and the Activity [3] was 47%. The Activity [4] was 85%, the Activity [5] was 46% and the “Cell viability (% of control)” value [6] was 70%.
For `CC(C)N(CC(=O)Nc1ccc2[nH]c3ccc(NC(=O)CN(C(C)C)C(C)C)cc3c2c1)C(C)C`, the Activity [1] was 24%, the “Cell viability relative to control” value [2] was 92% and the Activity [3] was 61%. The Activity [4] was 73%, the Activity [5] was 39% and the “Cell viability (% of control)” value [6] was 75%.
In the case of `CN(C)CC(=O)Nc1ccc2[nH]c3ccc(NC(=O)CN(C)C)cc3c2c1`, the Activity [1] was 17%, the inhibition [7] was “inactive” and the “Cell viability relative to control” value [2] was 111%. The pEC50 [8] was 5.14, the pEC50 [9] was 4.47 and the TIME [10] was 5 h. The inhibition [11] was “inactive”, the Activity [3] was 95% and the Activity [4] was 130%. For the same molecule, the TIME [12] was 9.5 h, the pEC50 [13] was 5.87 and the Activity [14] was “Active”. The inhibition [15] was “Active”, the Activity [16] was “inactive” and the Activity [5] was 47%. The pEC50 [17] was 5.18, the “Cell viability (% of control)” value [6] was 99% and the TIME [18] was 21.5 h. The inhibition [19] was “inactive” and the Activity [20] was “inactive”.
For `O=C(CN1CCCC1)Nc1ccc2[nH]c3ccccc3c2c1`, the Activity [1] was 26%, the “Cell viability relative to control” value [2] was 83% and the Activity [3] was 29%. For the same molecule, the Activity [4] was 78%, the Activity [5] was 75% and the “Cell viability (% of control)” value [6] was 72%.
In the case of `O=C(CN1CCCCC1)Nc1ccc2[nH]c3ccc(NC(=O)CN4CCCCC4)cc3c2c1`, the Activity [1] was 44%, the “Cell viability relative to control” value [2] was 81% and the Activity [3] was 69%. The Activity [4] was 109%, the Activity [5] was 105% and the “Cell viability (% of control)” value [6] was 76%.
With `CCN(CC)CC(=O)Nc1ccc2[nH]c3ccc(NC(=O)CN(CC)CC)cc3c2c1` the Activity [1] was 31%, the “Cell viability relative to control” value [2] was 108% and the Activity [3] was 103%. For the same molecule, the Activity [4] was 84%, the pEC50 [13] was 5.65 and the Activity [5] was 57%. The pEC50 [17] was 5.10, the “Cell viability (% of control)” value [6] was 99% and the Activity [20] was “inactive”.
With `O=C(CN1CCCC1)Nc1ccc2[nH]c3ccc(NC(=O)CN4CCCC4)cc3c2c1` the Activity [1] was 27%, the “Cell viability relative to control” value [2] was 118% and the Activity [3] was 71%. For the same molecule, the Activity [4] was 148%, the Activity [21] was “Dose-Dependent Effect” and the Activity [22] was 7.4 µM. For the same molecule, the Activity [5] was 103% and the “Cell viability (% of control)” value [6] was 85%.
For `O=C(Cn1ccnc1)Nc1ccc2[nH]c3ccc(NC(=O)Cn4ccnc4)cc3c2c1`, the Activity [1] was 74%, the “Cell viability relative to control” value [2] was 100% and the Activity [3] was 77%. The Activity [4] was 120%, the Activity [5] was 98% and the “Cell viability (% of control)” value [6] was 89%.
For `O=C(CN1CCCC1)Nc1ccc(Cc2ccc(NC(=O)CN3CCCC3)cc2)cc1`, the Activity [1] was 13%, the “Cell viability relative to control” value [2] was 85% and the Activity [3] was 50%. For the same molecule, the Activity [4] was 127%, the Activity [22] was 7.8 µM and the Activity [5] was 103%. For the same molecule, the pEC50 [17] was 5.60, the “Cell viability (% of control)” value [6] was 69% and the Activity [20] was “inactive”.
